Source: PubChem
TCR CD3 inh: inhibitors of human TCR-CD3 interaction, primary screen, biochemical, fluorescence, TAMRA-labeled TCR probe; inhibition, % at 9.4 µM; hit rate 0.37% among 360,000; AID 651800, 2012;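 further: recombinant mutant TCR 2C K166C tagged with TAMRA read by polarization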
Tn6 DDE FP: inhibitors of Tn6 peptide binding to fibrin DD(E), primary screen, biochemical, fluorescence polarization, human fibrin, Tn6 probe | Fibrinogen beta chain (Homo sapiens), P02675 | Fibrin DD(E) TRITC-Tn6 fluorescence polarization displacement | inhibition, % at 8.3 µM | hit rate 0.21% among 370,000;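 active means inhibition above a per-campaign cutoff: mean of compounds within control limits plus 3 SD, cut at about 15% in these data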
ABHD4 inh: ABHD4 inhibitors, primary screen, biochemical, fluorescence polarization, mouse; (Lyso)-N-acylphosphatidylethanolamine lipase (Mus musculus), Q8VD66; purified mABHD4, FP-Rh probe fluorescence polarization; inhibition, % at 8.92 µM; hit rate 0.54% among 370,000; AID 720543, 2013;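 active means inhibition exceeding the mean over every tested compound plus 3 SD, cut at about 30% in these data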
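Assay system: mouse ABHD4 enzyme, wild type / Also added: fluorescent activity-based probe FP-Rh / Doses: single nominal dose of 8.92 µM, 0.89% DMSO final / Timing: 45 min compound pre-incubation plus 60 min probe step, 25 °C / Signal: FP readout, ex 525 nm / em 598 nm / Control set: S159A mutant/DMSO as 100%, compound-well median as 0%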
HTRA1 inhibitor: HTRA1 serine protease inhibitors, primary screen, biochemical, fluorescence polarization, HTS. Q92743. recombinant HTRA1, FP-rhodamine activity-based probe. inhibition, % at 5.96 µM. hit rate 0.5% among 340,000; in the data active means inhibition above about 36%
SIAE inh: human SIAE inhibitors, primary screen, biochemical, fluorescence polarization, FP-Rh probe, 1536-well HTS | hit rate 0.69% among 370,000 | SIAE FP-Rh probe binding | AID 1053197, 2014 | inhibition, % at 9.66 µM;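 active means inhibition above a cutoff: mean of compounds within the control limits plus 3 SD of those, cut at about 17% in these data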
Target sequence (Q9HAT2 whole entry, looked up): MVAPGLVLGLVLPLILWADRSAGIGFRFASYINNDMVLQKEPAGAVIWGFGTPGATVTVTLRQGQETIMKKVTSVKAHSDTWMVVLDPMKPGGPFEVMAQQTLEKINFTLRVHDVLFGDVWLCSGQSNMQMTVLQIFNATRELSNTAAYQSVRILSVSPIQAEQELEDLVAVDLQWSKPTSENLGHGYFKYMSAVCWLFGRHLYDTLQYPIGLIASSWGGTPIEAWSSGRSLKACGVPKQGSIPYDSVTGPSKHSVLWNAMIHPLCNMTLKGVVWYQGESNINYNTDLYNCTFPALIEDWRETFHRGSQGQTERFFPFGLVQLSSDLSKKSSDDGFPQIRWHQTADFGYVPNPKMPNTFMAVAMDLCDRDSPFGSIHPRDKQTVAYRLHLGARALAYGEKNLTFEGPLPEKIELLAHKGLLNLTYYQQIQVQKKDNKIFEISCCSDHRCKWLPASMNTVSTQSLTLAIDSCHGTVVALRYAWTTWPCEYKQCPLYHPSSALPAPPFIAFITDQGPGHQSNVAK
DDE Tn7 FP inh: inhibitors of Tn7 peptide binding to fibrin DD(E), primary screen, biochemical, fluorescence polarization, human fibrin, Tn7 probe; AID 720508, 2013; hit rate 0.13% among 370,000; inhibition, % at 8.3 µM; Fibrinogen beta chain (Homo sapiens), P02675; FP displacement of FITC-Tn7 peptide from fibrin DD(E); 0% = median of compound wells per plate;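 active means inhibition above the mean of compounds falling within the control limits plus 3 SD of them, cut at about 14% in these data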
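System: human fibrin DD(E); quantity: Fibrin-DD(E) at 2 µM final; also added: fluorescent Tn7 probe at 0.1 µM; compound dosing: single nominal test concentration of 8.3 µM per compound; schedule: 10 min preincubation, 3 h with tracer, room temperature; detection: fluorescence polarization of the labelled Tn7 tracer; repeats: one replicate per compound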
HTRA1 inh conf: HTRA1 protease inhibitors, retest, confirmation, biochemical, fluorescence polarization. shares compounds with HTRA1 inhibitor. recombinant HTRA1, FP-rhodamine activity-based probe. inhibition, % at 5.96 µM. hit rate 66% among 1,600;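 active means mean inhibition over three repeats above a set limit taken from the earlier primary screen, cut at about 37% in these data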;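 further: inhibitors block probe binding so polarization drops and inhibition rises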
BSA TAMRA ctr: compounds interfering with TAMRA-BSA probe, counter-screen for TCR-CD3 interaction inhibitor project, biochemical, fluorescence, TAMRA-labeled BSA | hit rate 10% among 1,200 | inhibition, % at 9.4 µM | TAMRA-labeled BSA probe fluorescence counterscreen | shares compounds with TCR CD3 inh; in the data active means inhibition above about 23%
TCR-CD3 inh conf: TCR-CD3 interaction inhibitors, retest, confirmation, biochemical, fluorescence, TAMRA-labeled TCR probe. shares compounds with TCR CD3 inh. TAMRA-labeled TCR probe fluorescence binding assay. inhibition, % at 9.4 µM. hit rate 48% among 1,200. AID 652036, 2013
mABHD4 conf: ABHD4 inhibitors, retest, confirmation, biochemical, fluorescence polarization, mouse. inhibition, % at 8.92 µM. purified mABHD4, FP-Rh probe fluorescence polarization. shares compounds with ABHD4 inh. hit rate 55% among 1,800;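 active means mean inhibition across replicates above the hit cutoff set in the primary screen, cut at about 30% in these data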
Of the large screens only hits and unclear results are named; the others gave an inactive call (follow-up assays come after a bar, where shown); ! = not active in a repeat. In the library only some 1.8% were active in any assay of this set; here they are far more common. Unless noted, no stated cut-off is given here; in the data, active means inhibition above about 19%; inactive means the rest.

Cc1cccc(C)c1N=Nc1c(C)cc(O)cc1C	ABHD4 inh 32, HTRA1 inhibitor 47 | HTRA1 inh conf 50 | mABHD4 conf 39
CCCC(=O)NC(c1ccc(C)cc1)c1ccc2cccnc2c1O (configuration not stated)	HTRA1 inhibitor 45 (no result: TCR CD3 inh, Tn6 DDE FP, ABHD4 inh, SIAE inh, DDE Tn7 FP inh) | HTRA1 inh conf 58
COC(=O)c1c(C(=O)OC)c2cccc3cc(-c4ccccc4)c4ccc1c4n32	ABHD4 inh 36, HTRA1 inhibitor 39 | HTRA1 inh conf 58 | mABHD4 conf 35
CC(C)=CCC[C@@]1(C(=O)O)[C@@H]2C/C=C(\C)CC/C=C(\C)CC[C@H]1[C@]1(CC2)CO1	none (no result: TCR CD3 inh, HTRA1 inhibitor)
CC(=O)N1CCN(c2ccc(NCc3cccc4ccccc34)cc2)CC1	ABHD4 inh 29.6, HTRA1 inhibitor 36.8 | HTRA1 inh conf inactive | mABHD4 conf inactive
Cc1cc(O)c(N=Cc2cc3c(cc2[N+](=O)[O-])OCO3)cc1C	ABHD4 inh 45, HTRA1 inhibitor 52 | HTRA1 inh conf inactive | mABHD4 conf inactive
Nc1ccc(S(=O)(=O)NN=CC=Cc2ccccc2[N+](=O)[O-])cc1	none
CN(C)CCN(Cc1ccc(Cl)cc1)c1ccccn1	none
COc1cc(C(=O)N/N=C/c2sc(N3CCOCC3)nc2-c2ccccc2)cc(OC)c1OC	none
OCc1ccccc1CNCc1ccccc1	none
Cc1ccc(C2=C(O)C(=O)C(c3ccc(C)cc3)=C(O)C2=O)cc1	ABHD4 inh 45.8, HTRA1 inhibitor 84.8 | HTRA1 inh conf 97.7 | mABHD4 conf 60.4
Cc1c(NC(=O)C2CCCN(S(=O)(=O)c3cccc4ccccc34)C2)c(=O)n(-c2ccccc2)n1C (configuration not stated)	none (no result: TCR CD3 inh, HTRA1 inhibitor)
Oc1c(CN2CCOCC2)ccc2ccccc12	none
O=C(NCCc1ccccn1)c1ccc2c(c1)ncn2C1CCCCC1	none (no result: TCR CD3 inh, HTRA1 inhibitor)
O=C1c2ccccc2C(=O)c2c(Nc3ccc(CCO)cc3)ccc(O)c21	ABHD4 inh 48, HTRA1 inhibitor 53 | HTRA1 inh conf 81 | mABHD4 conf 75
COCc1cc(CN2CCCC2)c(O)c2ncccc12	none
